Here are results for seven compounds from ChEMBL document CHEMBL2016484, “In vitro growth inhibition of human cancer cells by novel honokiol analogs” (Bioorg Med Chem, 2012).

SMILES strings stand for the structures. Active and inactive are the calls of the source. The calls are words filed in the database; no cut-off is given here.

In experiment [1] the test system is HT-29. In words: Cytotoxicity against human HT-29 cells after 24 hrs by MTS assay. Type of experiment: functional, cell-based. Conditions: for IC50: HT-29, 24 h. (Formazan colour is commonly taken as a measure of viable cells.)
Experiment [2] relates to A549. In words: Cytotoxicity against human A549 cells after 72 hrs by MTS assay. In kind it is functional, cell-based. Conditions: for IC50: A549, 72 h.
For experiment [3], the system named is A549. Briefly: Cytotoxicity against human A549 cells by MTS assay. Type of experiment: functional, cell-based. Conditions: TDE = time-dependent effect.
Experiment [4] deals with UACC-903. In words: Cytotoxicity against human UACC-903 cells by MTS assay. In kind it is functional, cell-based. The following applies: TDE = time-dependent effect.
The subject of experiment [5] is UACC-903. Briefly: Cytotoxicity against human UACC-903 cells after 24 hrs by MTS assay. Type of experiment: functional, cell-based. The following applies: for IC50: UACC-903, 24 h.
The subject of experiment [6] is HT-29. Briefly: Cytotoxicity against human HT-29 cells by MTS assay. Type of experiment: functional, cell-based. Conditions: TDE = time-dependent effect.
The subject of experiment [7] is A549. Briefly: Cytotoxicity against human A549 cells after 24 hrs by MTS assay. Type of experiment: functional, cell-based. Conditions: for IC50: A549, 24 h.
For experiment [8], the system named is UACC-903. Briefly: Cytotoxicity against human UACC-903 cells after 72 hrs by MTS assay. The following applies: for IC50: UACC-903, 72 h. In kind it is functional, cell-based.
Experiment [9] relates to HT-29. In words: Cytotoxicity against human HT-29 cells after 72 hrs by MTS assay. In kind it is functional, cell-based. The following applies: for IC50: HT-29, 72 h.
The test system of experiment [10] is A549. Briefly: Cell cycle arrest in synchronized human A549 cells assessed as accumulation at S phase at 0.5 uM after 48 hrs by propidium iodide staining-based flow cytometric analysis (reference value: 41.2 +/- 3.1%). In kind it is functional. Background: In flow cytometry, cells or beads pass a laser one at a time.
In experiment [11] the test system is A549. In words: Cell cycle arrest in synchronized human A549 cells assessed as accumulation at G1/G0 phase at 0.5 uM after 48 hrs by propidium iodide staining-based flow cytometric analysis (reference value: 40.6 +/- 4.6%). Type of experiment: functional.
The subject of experiment [12] is A549. Briefly: Cell cycle arrest in synchronized human A549 cells assessed as accumulation at G2/M phase at 2.5 uM after 48 hrs by propidium iodide staining-based flow cytometric analysis (reference value: 18.2 +/- 2.1%). In kind it is functional.
Experiment [13] concerns A549. Briefly: Cell cycle arrest in synchronized human A549 cells assessed as accumulation at G2/M phase at 10 uM after 48 hrs by propidium iodide staining-based flow cytometric analysis (reference value: 18.2 +/- 2.1%). Type of experiment: functional.
Experiment [14] concerns A549. In words: Cell cycle arrest in synchronized human A549 cells assessed as accumulation at G2/M phase at 0.5 uM after 48 hrs by propidium iodide staining-based flow cytometric analysis (reference value: 18.2 +/- 2.1%). In kind it is functional.
Experiment [15] concerns A549. In words: Cell cycle arrest in synchronized human A549 cells assessed as accumulation at G1/G0 phase at 10 uM after 48 hrs by propidium iodide staining-based flow cytometric analysis (reference value: 40.6 +/- 4.6%). In kind it is functional.
Experiment [16] relates to A549. Briefly: Decrease in Cdk1 protein level in synchronized human A549 cells after 18 hrs by Western blot analysis. Type of experiment: functional, cell-based. The gist of the method:
(§1)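 A549 cells synchronized with nocodazole (0.5 μg/ml, 15 h), then treated with compound (0, 0.5, 1.0, 2.0, 5.0 μM; final DMSO 0.2%) for 18 h at 37 °C. RIPA lysates with protease inhibitors, 40 μg protein on 12% SDS-PAGE, probed with rabbit polyclonal anti-human CDK1 or cyclin B1, ECL detection, densitometry; three experiments on different passages.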
On the technique in general: Immunoblotting shows a protein as a band on a membrane.

The subject of experiment [17] is A549. Briefly: Decrease in cyclin B1 protein level in synchronized human A549 cells after 18 hrs by Western blot analysis. Type of experiment: functional, cell-based. The gist of the method: as §1
Experiment [18] concerns A549. Briefly: Cell cycle arrest in synchronized human A549 cells assessed as accumulation at S phase at 10 uM after 48 hrs by propidium iodide staining-based flow cytometric analysis (reference value: 41.2 +/- 3.1%). Type of experiment: functional.
Experiment [19] concerns A549. In words: Cell cycle arrest in synchronized human A549 cells assessed as accumulation at S phase at 2.5 uM after 48 hrs by propidium iodide staining-based flow cytometric analysis (reference value: 41.2 +/- 3.1%). Type of experiment: functional.
The subject of experiment [20] is A549. In words: Cell cycle arrest in synchronized human A549 cells assessed as accumulation at G1/G0 phase at 2.5 uM after 48 hrs by propidium iodide staining-based flow cytometric analysis (reference value: 40.6 +/- 4.6%). Type of experiment: functional.
The test system of experiment [21] is A549. In words: Decrease in cyclin B1 protein level in synchronized human A549 cells at 5 uM after 18 hrs by Western blot analysis. In kind it is functional, cell-based. The gist of the method:
as §1

Experiment [22] deals with A549. In words: Decrease in Cdk1 protein level in synchronized human A549 cells at 5 uM after 18 hrs by Western blot analysis. In kind it is functional, cell-based. The procedure, abridged: as §1
Experiment [23] deals with A549. Briefly: Cell cycle arrest in synchronized human A549 cells assessed as accumulation at S phase after 48 hrs by propidium iodide staining-based flow cytometric analysis. Type of experiment: functional.
Experiment [24] deals with A549. Briefly: Cell cycle arrest in synchronized human A549 cells assessed as accumulation at G2/M phase after 48 hrs by propidium iodide staining-based flow cytometric analysis. Type of experiment: functional.
Experiment [25] concerns A549. In words: Decrease in Cdk1 protein level in synchronized human A549 cells at 2 uM after 18 hrs by Western blot analysis. Type of experiment: functional, cell-based. The gist of the method:
as §1

Experiment [26] relates to A549. Briefly: Decrease in cyclin B1 protein level in synchronized human A549 cells at 2 uM after 18 hrs by Western blot analysis. Type of experiment: functional, cell-based. The gist of the method:
as §1

In general, IC50 refers to the concentration that inhibits the measured activity by half. In the case of `C=CCc1ccc(O)c(-c2ccc(OC)c(CC=C)c2)c1` [METHYLHONOKIOL], the “growth inhibition (GI)” value in experiment [1] was “Dose-dependent effect”; in [2], “Dose-dependent effect”; in experiment [3] it was “tde”; in experiment [4], “tde”; in [5], “Dose-dependent effect”; in experiment [6] it was “tde”. The “growth inhibition (GI)” value in [7], in [8] and in [9] was “Dose-dependent effect” throughout. The 50% inhibitory concentration (IC50) was determined as 22.4 µM in [1]; 1.24 µM in [2]; 37.7 µM in experiment [5]; 1.56 µM in experiment [7]; 24.1 µM in experiment [8]; 14.1 µM in experiment [9].

Turning to `C=CCc1ccc(O)c(-c2cccc(CC=C)c2O)c1`, the “growth inhibition (GI)” value in experiment [1] was “Dose-dependent effect”; in [2] it was “Dose-dependent effect”; in [3] it was “tde”; in experiment [4] it was “tde”; in experiment [5], “Dose-dependent effect”; in experiment [6], “tde”. Besides, the “growth inhibition (GI)” value in [7], in [8] and in experiment [9] was “Dose-dependent effect” throughout. Besides, the 50% inhibitory concentration (IC50) in [1] is 17.4 µM; in [2], 1.08 µM; in experiment [5], 22.3 µM; in experiment [7], 2.04 µM; in experiment [8], 17.4 µM; in experiment [9], 12.4 µM.

On to `C=CCc1cc(-c2cccc(CC=C)c2O)ccc1OC`, for which the “growth inhibition (GI)” value in experiment [1] is “Dose-dependent effect”; in experiment [2] it was “Dose-dependent effect”; in [3], “tde”; in experiment [4], “tde”; in [5], “Dose-dependent effect”; in experiment [6], “tde”. The “growth inhibition (GI)” value in [7], in experiment [8] and in experiment [9] was “Dose-dependent effect” each time. The 50% inhibitory concentration (IC50) amounted to 16.2 µM in [1]; 6.28 µM in experiment [2]; 29 µM in experiment [5]; 11.3 µM in [7]; 24.7 µM in experiment [8]; 11.5 µM in experiment [9].

For the compound `C=CCc1cc(-c2ccc(OC)c(CC=C)c2)c(O)c(-c2ccc(OC)c(CC=C)c2)c1`, the “growth inhibition (GI)” value was “Dose-dependent effect” in experiment [1]; “Dose-dependent effect” in experiment [2]; “tde” in experiment [3]; “tde” in experiment [4]; “Dose-dependent effect” in experiment [5]; “tde” in experiment [6]. Moreover, the “growth inhibition (GI)” value in [7], in experiment [8] and in experiment [9] was “Dose-dependent effect” in each case. For the same compound, the IC50 in [1] turned out to be 16.9 µM; in experiment [2] it was 1.25 µM; in experiment [5], 3.94 µM; in experiment [7], 1.74 µM; in experiment [8], 2.93 µM; in experiment [9], 11.4 µM.

With `C=CCc1ccc(O)c(-c2ccc(O)c(CC=C)c2)c1` [HONOKIOL], the “growth inhibition (GI)” value was “Dose-dependent effect” in [1]; “Dose-dependent effect” in experiment [2]; “tde” in [3]; “tde” in [4]; “Dose-dependent effect” in [5]; “tde” in [6]. In addition, the “growth inhibition (GI)” value in experiment [7], in experiment [8] and in experiment [9] was “Dose-dependent effect” throughout. The IC50 in experiment [1] was determined as 23.9 µM; in experiment [2], 7.75 µM; in experiment [5], 7.45 µM; in [7] it was 12.5 µM; in [8] it was 5.1 µM; in experiment [9], 13.2 µM. The Activity is given as 37.9% in [10]; 50.5% in [11]; 10.8% in experiment [12]; 5.4% in experiment [13]; 11.6% in experiment [14]; 72.9% in [15]. In addition, the Activity entry in experiment [16] is “Dose-dependent effect”; in [17] it was “Dose-dependent effect”; in [18] it was 21.7%; in experiment [19], 28.1%; in [20] it was 61.1%.

Consider `C=CCc1cc(-c2ccc(OC)c(CC=C)c2)ccc1O`, for which the outcome in [21], in experiment [22], in experiment [25] and in experiment [26] was Active. For the same compound, the “growth inhibition (GI)” value in experiment [1] is “Dose-dependent effect”; in experiment [2], “Dose-dependent effect”; in experiment [3] it was “tde”; in experiment [4] it was “tde”; in experiment [5], “Dose-dependent effect”; in [6], “tde”. Besides, the “growth inhibition (GI)” value in experiment [7], in experiment [8] and in experiment [9] was “Dose-dependent effect” in each case. Besides, the IC50 in [1] is 3.19 µM; in experiment [2], 1.99 µM; in [5], 3.05 µM; in [7], 2.47 µM; in experiment [8], 1.39 µM; in [9], 2 µM. The Activity in [10] was 23%; in experiment [11] it was 69.8%; in experiment [12], 4.2%; in experiment [13], 2.8%; in [23], “Dose-dependent effect”; in experiment [24], “Dose-dependent effect”. For the same compound, the Activity was 7.2% in [14]; 82.8% in experiment [15]; “Dose-dependent effect” in experiment [16]; “Dose-dependent effect” in experiment [17]; 14.3% in [18]; 20.2% in experiment [19]. Moreover, in [20], the Activity is given as 75.7%.

With `C=CCc1cc(Br)c(O)c(-c2ccc(OC)c(CC=C)c2)c1`, the outcome in [21], in experiment [22], in experiment [25] and in [26] was Active. Also, the “growth inhibition (GI)” value is “Dose-dependent effect” in [1]; “Dose-dependent effect” in experiment [2]; “tde” in [3]; “tde” in experiment [4]; “Dose-dependent effect” in [5]; “tde” in experiment [6]. Besides, the “growth inhibition (GI)” value in experiment [7], in [8] and in experiment [9] was “Dose-dependent effect” in each case. The IC50 in [1] was 3.99 µM; in [2], 1.04 µM; in experiment [5], 2.98 µM; in experiment [7] it was 1.73 µM; in experiment [8], 1.29 µM; in experiment [9], 1.87 µM. In addition, the Activity in experiment [10] was 32.8%; in experiment [11] it was 55.8%; in [12] it was 6.3%; in experiment [13], 3%; in [23], “Dose-dependent effect”; in [24], “Dose-dependent effect”. Moreover, the Activity in [14] was 11.4%; in [15], 76.4%; in experiment [16], “Dose-dependent effect”; in [17], “Dose-dependent effect”; in experiment [18] it was 20.7%; in experiment [19], 30.6%. The Activity in [20] is on record as 63.1%.
